Settings in all cases: stereoisomer not certain
The target of one test is T1, OR1G1 (Homo sapiens) (UniProt P47890).
T1 sequence (whole entry): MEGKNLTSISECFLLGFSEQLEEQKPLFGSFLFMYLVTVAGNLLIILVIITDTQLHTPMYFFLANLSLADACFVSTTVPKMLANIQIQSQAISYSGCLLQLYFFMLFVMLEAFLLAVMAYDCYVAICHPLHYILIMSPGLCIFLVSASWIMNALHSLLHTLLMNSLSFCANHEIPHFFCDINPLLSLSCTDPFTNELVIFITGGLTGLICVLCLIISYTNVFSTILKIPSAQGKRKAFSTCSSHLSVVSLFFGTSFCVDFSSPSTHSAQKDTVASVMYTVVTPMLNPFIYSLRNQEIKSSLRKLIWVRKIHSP
In a few lines:
(§1)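 Assay methods differ from source to source, frequently being transient luciferase assays in mammalian cell lines. For each receptor–molecule pair, the label responsive (active) applies when the original authors judged the measured signal statistically different from baseline, and non-responsive (inactive) applies otherwise.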

A further test addresses T2, OR1F12P (Homo sapiens) (UniProt Q8NHA8).
T2 sequence (whole entry): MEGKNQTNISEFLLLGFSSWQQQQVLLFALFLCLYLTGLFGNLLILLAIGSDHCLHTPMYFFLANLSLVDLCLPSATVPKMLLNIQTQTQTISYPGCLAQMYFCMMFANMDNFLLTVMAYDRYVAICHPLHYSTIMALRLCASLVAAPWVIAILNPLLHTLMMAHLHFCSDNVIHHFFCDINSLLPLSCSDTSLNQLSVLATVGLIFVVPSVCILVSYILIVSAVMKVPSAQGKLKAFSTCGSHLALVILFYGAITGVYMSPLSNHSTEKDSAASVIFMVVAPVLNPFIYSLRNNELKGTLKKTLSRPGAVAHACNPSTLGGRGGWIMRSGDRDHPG
In a few lines: as §1

In a further test the test system is T3, OR1F1.
T3 sequence (whole entry): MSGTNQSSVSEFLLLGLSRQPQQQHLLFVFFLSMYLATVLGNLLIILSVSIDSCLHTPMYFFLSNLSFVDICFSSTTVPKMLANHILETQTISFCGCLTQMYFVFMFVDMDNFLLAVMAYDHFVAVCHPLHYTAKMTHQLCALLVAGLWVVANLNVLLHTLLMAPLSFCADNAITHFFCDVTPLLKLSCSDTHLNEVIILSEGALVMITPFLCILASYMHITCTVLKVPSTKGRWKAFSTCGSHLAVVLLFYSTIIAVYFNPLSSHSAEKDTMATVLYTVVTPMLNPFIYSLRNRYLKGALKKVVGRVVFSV
In short, it runs like this: as §1

Another test deals with T4, OR1I1 (Homo sapiens) (UniProt O60431).
T4 sequence (whole entry): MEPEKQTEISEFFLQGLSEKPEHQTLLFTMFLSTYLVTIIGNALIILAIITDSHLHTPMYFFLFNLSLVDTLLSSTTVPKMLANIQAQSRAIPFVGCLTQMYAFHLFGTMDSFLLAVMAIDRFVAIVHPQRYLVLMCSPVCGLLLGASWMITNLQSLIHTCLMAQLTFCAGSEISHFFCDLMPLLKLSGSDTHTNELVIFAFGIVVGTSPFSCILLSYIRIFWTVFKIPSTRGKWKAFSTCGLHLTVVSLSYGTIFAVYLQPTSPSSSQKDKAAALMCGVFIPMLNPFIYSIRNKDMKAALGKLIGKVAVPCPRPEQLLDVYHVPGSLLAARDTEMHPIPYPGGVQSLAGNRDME
In a few lines: as §1

For another test, the target named is T5, OR1J1 (Homo sapiens) (UniProt Q8NGS3).
T5 sequence (whole entry): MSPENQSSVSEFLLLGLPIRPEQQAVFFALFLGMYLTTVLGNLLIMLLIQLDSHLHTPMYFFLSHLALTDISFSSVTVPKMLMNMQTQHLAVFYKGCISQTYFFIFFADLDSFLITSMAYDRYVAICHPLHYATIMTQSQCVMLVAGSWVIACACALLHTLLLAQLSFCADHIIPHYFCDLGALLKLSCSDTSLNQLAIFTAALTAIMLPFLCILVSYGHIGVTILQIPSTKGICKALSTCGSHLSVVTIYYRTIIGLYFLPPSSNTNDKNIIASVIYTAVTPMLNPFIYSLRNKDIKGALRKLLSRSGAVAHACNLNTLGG
In short, it runs like this: as §1

In another test the target is T6, OR1J2 (Homo sapiens) (UniProt Q8NGS2).
T6 sequence (whole entry): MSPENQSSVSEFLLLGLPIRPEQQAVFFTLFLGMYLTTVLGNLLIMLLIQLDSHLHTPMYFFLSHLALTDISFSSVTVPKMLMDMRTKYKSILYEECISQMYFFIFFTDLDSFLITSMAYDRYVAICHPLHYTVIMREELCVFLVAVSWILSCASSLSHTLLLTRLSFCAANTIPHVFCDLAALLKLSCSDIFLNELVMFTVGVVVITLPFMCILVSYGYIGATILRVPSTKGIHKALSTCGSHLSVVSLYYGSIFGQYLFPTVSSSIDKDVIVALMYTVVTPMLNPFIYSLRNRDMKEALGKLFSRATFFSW
In short, it runs like this: as §1

The target of the next test is T7, OR1J4 (Homo sapiens) (UniProt Q8NGS1).
T7 sequence (whole entry): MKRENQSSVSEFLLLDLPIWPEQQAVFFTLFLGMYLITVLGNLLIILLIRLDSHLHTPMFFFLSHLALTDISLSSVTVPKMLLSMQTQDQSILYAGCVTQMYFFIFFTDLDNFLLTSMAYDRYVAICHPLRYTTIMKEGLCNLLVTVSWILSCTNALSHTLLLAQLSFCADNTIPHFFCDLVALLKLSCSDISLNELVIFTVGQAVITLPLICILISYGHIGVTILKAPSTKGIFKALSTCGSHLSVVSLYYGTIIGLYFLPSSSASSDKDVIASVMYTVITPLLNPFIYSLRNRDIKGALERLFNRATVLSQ
In a few lines:
as §1

The target in the next test is T8, OR1K1 (Homo sapiens) (UniProt Q8NGR3).
T8 sequence (whole entry): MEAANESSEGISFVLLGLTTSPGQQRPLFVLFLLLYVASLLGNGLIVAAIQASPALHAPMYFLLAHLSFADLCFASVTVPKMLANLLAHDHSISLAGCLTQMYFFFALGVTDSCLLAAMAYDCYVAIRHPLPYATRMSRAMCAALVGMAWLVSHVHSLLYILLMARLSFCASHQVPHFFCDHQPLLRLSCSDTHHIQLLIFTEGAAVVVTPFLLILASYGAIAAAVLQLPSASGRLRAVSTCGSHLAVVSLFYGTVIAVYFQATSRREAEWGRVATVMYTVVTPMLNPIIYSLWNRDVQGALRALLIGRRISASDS
In a few lines: as §1

The test system of a further test is T9, OR1L1.
T9 sequence (whole entry): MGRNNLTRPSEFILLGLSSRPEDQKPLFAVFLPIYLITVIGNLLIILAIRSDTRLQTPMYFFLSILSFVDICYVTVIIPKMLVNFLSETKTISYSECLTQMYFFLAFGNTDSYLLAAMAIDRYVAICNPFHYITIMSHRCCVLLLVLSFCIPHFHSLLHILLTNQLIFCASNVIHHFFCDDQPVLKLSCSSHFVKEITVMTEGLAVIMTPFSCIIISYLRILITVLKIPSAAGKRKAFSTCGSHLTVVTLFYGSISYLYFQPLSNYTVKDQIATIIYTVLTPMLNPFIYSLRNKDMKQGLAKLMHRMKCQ
In short, it runs like this: as §1

The next test has as its target T10, OR1L3 (Homo sapiens) (UniProt Q8NH93).
T10 sequence (whole entry): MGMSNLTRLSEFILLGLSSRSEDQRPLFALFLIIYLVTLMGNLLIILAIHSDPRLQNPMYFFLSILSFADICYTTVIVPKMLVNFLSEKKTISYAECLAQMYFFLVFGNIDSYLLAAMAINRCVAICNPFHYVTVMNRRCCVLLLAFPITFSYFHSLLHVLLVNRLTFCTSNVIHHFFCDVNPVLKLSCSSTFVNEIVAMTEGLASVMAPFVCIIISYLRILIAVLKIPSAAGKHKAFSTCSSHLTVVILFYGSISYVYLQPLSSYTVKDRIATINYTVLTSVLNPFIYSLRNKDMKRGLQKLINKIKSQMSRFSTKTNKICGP
In a few lines:
as §1

For another test, the target named is T11, OR1L4 (Homo sapiens) (UniProt Q8NGR5).
T11 sequence (whole entry): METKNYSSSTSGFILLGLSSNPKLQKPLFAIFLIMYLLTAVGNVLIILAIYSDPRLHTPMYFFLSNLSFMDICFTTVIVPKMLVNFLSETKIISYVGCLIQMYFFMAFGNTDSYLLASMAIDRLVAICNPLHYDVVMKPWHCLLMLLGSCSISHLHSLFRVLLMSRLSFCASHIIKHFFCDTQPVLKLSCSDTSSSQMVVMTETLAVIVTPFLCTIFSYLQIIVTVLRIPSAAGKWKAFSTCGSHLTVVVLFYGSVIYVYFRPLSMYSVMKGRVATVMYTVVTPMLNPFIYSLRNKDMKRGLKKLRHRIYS
In a few lines: as §1

The next test concerns T12, OR1L4.
T12 sequence (whole entry): T11 sequence (whole entry) with G234R
In short, it runs like this:
as §1

The test system of another test is T13, OR1L6.
T13 sequence (whole entry): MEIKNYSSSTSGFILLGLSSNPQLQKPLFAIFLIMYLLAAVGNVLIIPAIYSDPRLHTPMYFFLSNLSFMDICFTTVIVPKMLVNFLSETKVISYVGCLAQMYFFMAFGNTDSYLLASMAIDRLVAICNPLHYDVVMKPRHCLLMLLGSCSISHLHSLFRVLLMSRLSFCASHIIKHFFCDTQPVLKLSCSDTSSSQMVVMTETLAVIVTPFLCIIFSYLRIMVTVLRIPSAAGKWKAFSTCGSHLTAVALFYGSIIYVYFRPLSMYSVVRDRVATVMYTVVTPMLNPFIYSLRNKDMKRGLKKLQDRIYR
In a few lines:
as §1

For the next test, the target named is T14, OR1L8 (Homo sapiens) (UniProt Q8NGR8).
T14 sequence (whole entry): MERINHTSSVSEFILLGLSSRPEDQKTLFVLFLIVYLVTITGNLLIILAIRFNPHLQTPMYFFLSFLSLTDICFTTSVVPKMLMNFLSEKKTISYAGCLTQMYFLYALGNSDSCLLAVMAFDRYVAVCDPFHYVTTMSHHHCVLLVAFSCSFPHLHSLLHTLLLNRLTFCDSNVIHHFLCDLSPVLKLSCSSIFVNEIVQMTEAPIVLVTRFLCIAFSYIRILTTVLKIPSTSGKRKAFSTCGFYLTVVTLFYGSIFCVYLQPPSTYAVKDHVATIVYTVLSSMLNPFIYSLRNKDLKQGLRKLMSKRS
In short, it runs like this: as §1

The subject of another test is T15, OR1L8 T27P R211P.
T15 sequence (whole entry): T14 sequence (whole entry) with T27P, R211P
In a few lines:
as §1

The target of a further test is T16, OR1M1 (Homo sapiens) (UniProt Q8NGA1).
T16 sequence (whole entry): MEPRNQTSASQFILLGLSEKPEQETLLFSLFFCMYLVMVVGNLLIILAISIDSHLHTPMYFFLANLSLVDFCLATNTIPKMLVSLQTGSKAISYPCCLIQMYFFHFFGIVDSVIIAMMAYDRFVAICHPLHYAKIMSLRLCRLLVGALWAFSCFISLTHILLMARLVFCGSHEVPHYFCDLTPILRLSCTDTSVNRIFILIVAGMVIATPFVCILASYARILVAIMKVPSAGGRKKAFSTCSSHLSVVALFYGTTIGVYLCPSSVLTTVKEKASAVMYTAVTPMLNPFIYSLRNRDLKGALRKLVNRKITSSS
In short, it runs like this:
as §1

The target in another test is T17, OR1N1 (Homo sapiens) (UniProt Q8NGS0).
T17 sequence (whole entry): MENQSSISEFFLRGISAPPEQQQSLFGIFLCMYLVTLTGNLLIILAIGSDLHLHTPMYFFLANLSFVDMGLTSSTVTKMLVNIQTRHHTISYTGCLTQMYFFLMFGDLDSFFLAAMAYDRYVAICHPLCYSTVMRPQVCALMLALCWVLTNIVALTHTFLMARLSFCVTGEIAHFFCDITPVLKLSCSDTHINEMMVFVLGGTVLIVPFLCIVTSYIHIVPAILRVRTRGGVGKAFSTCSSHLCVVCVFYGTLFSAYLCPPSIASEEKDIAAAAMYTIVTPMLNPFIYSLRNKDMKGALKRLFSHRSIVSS
In short, it runs like this:
as §1

A further test relates to T18, OR1N2 W37R.
T18 sequence (whole entry): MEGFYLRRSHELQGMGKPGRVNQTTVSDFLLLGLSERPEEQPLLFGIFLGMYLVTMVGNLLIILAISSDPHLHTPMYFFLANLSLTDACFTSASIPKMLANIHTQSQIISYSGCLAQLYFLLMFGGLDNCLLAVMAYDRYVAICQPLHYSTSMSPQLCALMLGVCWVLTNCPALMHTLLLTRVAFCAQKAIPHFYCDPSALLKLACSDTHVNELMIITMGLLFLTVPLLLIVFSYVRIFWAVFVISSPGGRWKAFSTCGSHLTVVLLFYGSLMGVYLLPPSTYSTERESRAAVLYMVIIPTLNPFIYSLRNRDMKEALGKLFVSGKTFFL
In short, it runs like this: as §1

Changes are numbered by the printed parent chain.

Regarding `CCCCC(O)CCC` (centres undefined), the “odorant receptor agonist call” value in the test with OR1G1 (Homo sapiens) was “active”.
Regarding `Cc1cnc(C)c(C)n1`, the “odorant receptor agonist call” value with OR1F12P (Homo sapiens), in the test on OR1F1, with OR1G1 (Homo sapiens), with OR1I1 (Homo sapiens), in the test with OR1J1 (Homo sapiens) and in the test with OR1J2 (Homo sapiens) was “inactive” throughout. In addition, the “odorant receptor agonist call” value with OR1J4 (Homo sapiens), with OR1K1 (Homo sapiens), with OR1L1, with OR1L3 (Homo sapiens), with OR1L4 (Homo sapiens) and with OR1L4 was “inactive” throughout. Further, the “odorant receptor agonist call” value with OR1L6, with OR1L8 (Homo sapiens), in the test on OR1L8 T27P R211P, with OR1M1 (Homo sapiens), with OR1N1 (Homo sapiens) and with OR1N2 W37R was “inactive” in each case.

For the origin of these results see the M2OR odorant receptor database.
